Laboratory results as given in ChEMBL document CHEMBL1139875, “Discovery of 4-aminobutyric acid derivatives possessing anticonvulsant and antinociceptive activities: a hybrid pharmacophore approach” (2007).
Active and inactive are the calls of the source. The calls are words filed in the database; no cut-off is given here.

Legend:
Rattus norvegicus [1] = assay: Anti-dynamic allodynia effect in Sprague-Dawley rat SNL model assessed as latency to paw withdrawal 100 mg/kg, ip after 1.5 hrs; type: functional; conditions: route intraperitoneal
Procedure, shortened: (§1)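 Left L5 spinal nerve ligation rats, tested preoperatively and 9 days postoperatively, then given 100 mg/kg i.p. (vehicle 30% v/v PEG 400 in water). After 10 min acclimatization, plantar surface of affected paw stroked mildly with a cotton-bud; paw lift response recorded. n = 4; retested 0.5-2.5 h post-dose.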

Rattus norvegicus [2] = assay: Effect on spontaneous pain in Sprague-Dawley rat SNL model assessed as duration of paw withdrawal at 100 mg/kg, ip after 1 hr; type: functional; conditions: route intraperitoneal
Procedure, shortened: (§2)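 Rats underwent left L5 spinal nerve ligation (Kim and Chung) under i.p. pentobarbital (65 mg/kg). Spontaneous pain is recorded for 5 min after 10 min acclimatization, as cumulative duration the ipsilateral paw is lifted, excluding locomotor lifts. Dosing is 100 mg/kg i.p. in 30% v/v PEG 400/water, with testing at 0.5–2.5 h. Four rats, mean ± SEM versus predrug, one-way ANOVA with Bonferroni.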

Rattus norvegicus [3] = assay: Antihyperalgesic effects in Sprague-Dawley rat SNL model assessed as duration of paw withdrawal at 100 mg/kg, ip after 1 hr, ip; type: functional; conditions: route intraperitoneal
Procedure, shortened: (§3)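 L5 SNL rats (n = 4), dosed 100 mg/kg i.p. (vehicle 30% v/v PEG 400 in water). Pin-prick to midplantar ipsilateral left hindpaw; withdrawal duration, mean of three responses; ≥2 s defined abnormal. Mean ± SEM; one-way ANOVA with Bonferroni versus predrug.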

Rattus norvegicus [4] = assay: Effect on spontaneous pain in Sprague-Dawley rat SNL model assessed as duration of paw withdrawal at 100 mg/kg, ip after 2 hrs; type: functional; conditions: route intraperitoneal; procedure, shortened: as §2
Mus musculus [5] = assay: Anticonvulsant activity in Swiss Albino mouse at 300 mg/kg, ip after 4 hrs by scPIC test; type: functional, organism-based; parameters: dose 300 mg/kg
Procedure, shortened: (§4)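 Mice (Swiss, 20-25 g) given i.p. doses of 30, 100 and 300 mg/kg under ADD program protocols, three per group, examined at 0.5 and 4 h in MES, scPTZ, scSTY or scPIC seizure tests. Value is the minimum dose protecting half or more of the mice.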

Rattus norvegicus [6] = assay: Anti-dynamic allodynia effect in Sprague-Dawley rat SNL model assessed as latency to paw withdrawal 100 mg/kg, ip after 2.5 hrs; type: functional; conditions: route intraperitoneal; procedure, shortened: as §1
Rattus norvegicus [7] = assay: Antihyperalgesic effects in Sprague-Dawley rat CCI model assessed as duration of paw withdrawal at 100 mg/kg, ip after 1.5 hrs; type: functional; conditions: route intraperitoneal
Mus musculus [8] = assay: Anticonvulsant activity in Swiss Albino mouse at 300 mg/kg, ip after 0.5 hr by scPTZ test; type: functional, organism-based; parameters: dose 300 mg/kg; procedure, shortened: as §4
Mus musculus [9] = assay: Neurotoxicity in Swiss Albino mouse at 300 mg/kg, ip after 0.5 hr by rotarod test; type: functional, organism-based; parameters: dose 300 mg/kg
Procedure, shortened: (§5)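 Swiss mice (20-25 g) are trained on an accelerating rotorod (10 rpm, 3.2 cm rod), then injected i.p. at 30, 100 or 300 mg/kg, with three per group. Neurotoxicity means failure to keep equilibrium for at least 1 min in each of three trials, checked at 0.5 and 4 h. The value reported is the minimum dose affecting half or more of the mice.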

Rattus norvegicus [10] = assay: Anti-dynamic allodynia effect in Sprague-Dawley rat SNL model assessed as latency to paw withdrawal 100 mg/kg, ip after 1 hr; type: functional; conditions: route intraperitoneal; procedure, shortened: as §1
Mus musculus [11] = assay: Anticonvulsant activity in Swiss Albino mouse at 300 mg/kg, ip after 4 hrs by scSTY test; type: functional, organism-based; parameters: dose 300 mg/kg; procedure, shortened: as §4
Mus musculus [12] = assay: Analgesic activity in Swiss Albino mouse assessed as inhibition of acetic acid-induced writhing responses at 100 mg/kg, ip; type: functional; conditions: for inhibition in vivo at 100 mg/kg: route intraperitoneal
Procedure, shortened: (§6)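 Mice in groups of six dosed i.p. at 100 mg/kg, controls receiving 30% v/v PEG 400 in water. Writhing induced by i.p. 0.1 mL of 3% v/v acetic acid 1 h after drug. Writhes (abdominal stretch with at least one hind limb extended) counted over 30 min; % inhibition calculated. Mean ± SEM, Student's t test.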

Mus musculus [13] = assay: Anticonvulsant activity in Swiss Albino mouse at 300 mg/kg, ip after 0.5 hr by scSTY test; type: functional, organism-based; parameters: dose 300 mg/kg; procedure, shortened: as §4
Rattus norvegicus [14] = assay: Anti-dynamic allodynia effect in Sprague-Dawley rat SNL model assessed as latency to paw withdrawal 100 mg/kg, ip after 2 hrs; type: functional; conditions: route intraperitoneal; procedure, shortened: as §1
Rattus norvegicus [15] = assay: Antihyperalgesic effects in Sprague-Dawley rat SNL model assessed as duration of paw withdrawal at 100 mg/kg, ip after 0.5 hr, ip; type: functional; conditions: route intraperitoneal; procedure, shortened: as §3
Mus musculus [16] = assay: Neurotoxicity in Swiss Albino mouse at 300 mg/kg, ip after 4 hrs by rotarod test; type: functional, organism-based; parameters: dose 300 mg/kg; procedure, shortened: as §5
Rattus norvegicus [17] = assay: Anti-dynamic allodynia effect in Sprague-Dawley rat SNL model assessed as latency to paw withdrawal 100 mg/kg, ip after 0.5 hr; type: functional; conditions: route intraperitoneal; procedure, shortened: as §1
Rattus norvegicus [18] = assay: Antihyperalgesic effects in Sprague-Dawley rat SNL model assessed as duration of paw withdrawal at 100 mg/kg, ip after 2.5 hrs, ip; type: functional; conditions: route intraperitoneal; procedure, shortened: as §3
Rattus norvegicus [19] = assay: Antihyperalgesic effects in Sprague-Dawley rat CCI model assessed as duration of paw withdrawal at 100 mg/kg, ip after 0.5 hr; type: functional; conditions: route intraperitoneal
Rattus norvegicus [20] = assay: Antihyperalgesic effects in Sprague-Dawley rat CCI model assessed as duration of paw withdrawal at 100 mg/kg, ip after 1 hr; type: functional; conditions: route intraperitoneal
Rattus norvegicus [21] = assay: Effect on spontaneous pain in Sprague-Dawley rat SNL model assessed as duration of paw withdrawal at 100 mg/kg, ip after 2.5 hrs; type: functional; conditions: route intraperitoneal; procedure, shortened: as §2
Mus musculus [22] = assay: Anticonvulsant activity in Swiss Albino mouse at 300 mg/kg, ip after 0.5 hr by MES test; type: functional, organism-based; parameters: dose 300 mg/kg; procedure, shortened: as §4
Mus musculus [23] = assay: Anticonvulsant activity in Swiss Albino mouse at 300 mg/kg, ip after 0.5 hr by scPIC test; type: functional, organism-based; parameters: dose 300 mg/kg; procedure, shortened: as §4
Rattus norvegicus [24] = assay: Effect on spontaneous pain in Sprague-Dawley rat SNL model assessed as duration of paw withdrawal at 100 mg/kg, ip after 1.5 hrs; type: functional; conditions: route intraperitoneal; procedure, shortened: as §2
Mus musculus [25] = assay: Analgesic activity in Swiss Albino mouse assessed as number of acetic acid-induced writhing per 30 min after 100 mg/kg, ip; type: functional; procedure, shortened: as §6
Rattus norvegicus [26] = assay: Antihyperalgesic effects in Sprague-Dawley rat SNL model assessed as duration of paw withdrawal at 100 mg/kg, ip after 1.5 hrs, ip; type: functional; conditions: route intraperitoneal; procedure, shortened: as §3
Rattus norvegicus [27] = assay: Antihyperalgesic effects in Sprague-Dawley rat CCI model assessed as duration of paw withdrawal at 100 mg/kg, ip after 2 hrs; type: functional; conditions: route intraperitoneal
Rattus norvegicus [28] = assay: Antihyperalgesic effects in Sprague-Dawley rat CCI model assessed as duration of paw withdrawal at 100 mg/kg, ip after 2.5 hrs; type: functional; conditions: route intraperitoneal
Rattus norvegicus [29] = assay: Antihyperalgesic effects in Sprague-Dawley rat SNL model assessed as duration of paw withdrawal at 100 mg/kg, ip after 2 hrs, ip; type: functional; conditions: route intraperitoneal; procedure, shortened: as §3
Mus musculus [30] = assay: Anticonvulsant activity in Swiss Albino mouse at 300 mg/kg, ip after 4 hrs by MES test; type: functional, organism-based; parameters: dose 300 mg/kg; procedure, shortened: as §4
Rattus norvegicus [31] = assay: Effect on spontaneous pain in Sprague-Dawley rat SNL model assessed as duration of paw withdrawal at 100 mg/kg, ip after 0.5 hr; type: functional; conditions: route intraperitoneal; procedure, shortened: as §2
Rattus norvegicus [32] = assay: Effect on spontaneous pain in Sprague-Dawley rat CCI model assessed as duration of paw withdrawal at 100 mg/kg, ip after 2.5 hrs; type: functional; conditions: route intraperitoneal
Procedure, shortened: (§7)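 Unilateral CCI of sciatic nerve (Bennett and Xie) in Sprague-Dawley rats under i.p. pentobarbital sodium (65 mg/kg). Spontaneous pain is scored over 5 min after 10 min acclimatization, as cumulative time the ipsilateral paw is held off the floor. Paw lifts from locomotion or repositioning are excluded. Drug is given at 100 mg/kg i.p. with 30% v/v PEG 400 vehicle. Mean ± SEM, n = 4, compared with predrug by ANOVA/Bonferroni.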

Rattus norvegicus [33] = assay: Effect on spontaneous pain in Sprague-Dawley rat CCI model assessed as duration of paw withdrawal at 100 mg/kg, ip after 1 hr; type: functional; conditions: route intraperitoneal
Procedure, shortened: (§8)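 CCI rats (n = 4) dosed 100 mg/kg i.p. (vehicle 30% v/v PEG 400 in water). After 10 min acclimatization in a cage 5 cm above ground, cumulative time the ipsilateral paw was held off the floor over 5 min recorded, excluding locomotion lifts. Mean ± SEM; ANOVA/Bonferroni versus predrug.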

Rattus norvegicus [34] = assay: Effect on spontaneous pain in Sprague-Dawley rat CCI model assessed as duration of paw withdrawal at 100 mg/kg, ip after 0.5 hr; type: functional; conditions: route intraperitoneal; procedure, shortened: as §8
Rattus norvegicus [35] = assay: Effect on spontaneous pain in Sprague-Dawley rat CCI model assessed as duration of paw withdrawal at 100 mg/kg, ip after 1.5 hrs; type: functional; conditions: route intraperitoneal; procedure, shortened: as §7
Rattus norvegicus [36] = assay: Effect on spontaneous pain in Sprague-Dawley rat CCI model assessed as duration of paw withdrawal at 100 mg/kg, ip after 2 hrs; type: functional; conditions: route intraperitoneal; procedure, shortened: as §7

| Structure (SMILES) | Activity (Rattus norvegicus [1]) [s] | Activity (Rattus norvegicus [2]) [s] | Activity (Rattus norvegicus [3]) [s] | Activity (Rattus norvegicus [4]) [s] | Activity (Mus musculus [5]) | Activity (Rattus norvegicus [6]) [s] | Activity (Mus musculus [8]) | Activity (Mus musculus [9]) | Activity (Rattus norvegicus [10]) [s] | Activity (Mus musculus [11]) | inhibition in vivo at 100 mg/kg (Mus musculus [12]) [%] | Activity (Mus musculus [13]) | Activity (Rattus norvegicus [14]) [s] | Activity (Rattus norvegicus [15]) [s] | Activity (Mus musculus [16]) | Activity (Rattus norvegicus [17]) [s] | Activity (Mus musculus [22]) | Activity (Mus musculus [23]) | Activity (Mus musculus [25]; route intraperitoneal) | Activity (Mus musculus [30]) | also measured |
| --- | --- | --- | --- | --- | --- | --- | --- | --- | --- | --- | --- | --- | --- | --- | --- | --- | --- | --- | --- | --- | --- |
| O=C(O)CCCNC(=O)NN=C1CCCCC1 | 1.8 | 20.2 | 19.7 | 10.6 | inactive | 0.24 | Active | inactive | 5.6 | inactive | 82 | inactive | 0.2 | 14.7 | inactive | 5.2 | inactive | Active | 32 | inactive | Activity (Rattus norvegicus [7]): 4.8 s; Activity (Rattus norvegicus [18]): 12.8 s; Activity (Rattus norvegicus [19]): 20.3 s; Activity (Rattus norvegicus [20]): 24.8 s; Activity (Rattus norvegicus [21]): 10.8 s; Activity (Rattus norvegicus [24]): 10.8 s; Activity (Rattus norvegicus [26]): 15.6 s; Activity (Rattus norvegicus [27]): 5.2 s; Activity (Rattus norvegicus [28]): 7 s; Activity (Rattus norvegicus [29]): 11.3 s; Activity (Rattus norvegicus [31]): 21.2 s |
| O=C(O)CCCNC(=O)NN=C(c1ccccc1)c1ccccc1 | – | 18.5 | 19.9 | 10.9 | Active | – | inactive | Active | – | Active | 93 | Active | – | 18.4 | inactive | – | Active | Active | 13.3 | inactive | Activity (Rattus norvegicus [18]): 15 s; Activity (Rattus norvegicus [21]): 8.8 s; Activity (Rattus norvegicus [24]): 13.4 s; Activity (Rattus norvegicus [26]): 18.5 s; Activity (Rattus norvegicus [29]): 13.7 s; Activity (Rattus norvegicus [31]): 15.1 s |
| C/C(=N\NC(=O)NCCCC(=O)O)c1ccc([N+](=O)[O-])cc1 | – | – | – | – | inactive | – | inactive | inactive | – | inactive | 67 | inactive | – | – | inactive | – | inactive | inactive | 61 | inactive | – |
| CCC1(C)CC(=O)NC1=O (stereo unspecified) | – | – | – | – | inactive | – | Active | inactive | – | inactive | – | inactive | – | – | inactive | – | inactive | inactive | – | inactive | Activity (Mus musculus [12]): inactive; Activity (Mus musculus [25]): inactive |
| CC(=O)Oc1ccccc1C(=O)O [ASPIRIN] | – | – | – | – | inactive | – | inactive | inactive | – | inactive | 97 | inactive | – | – | inactive | – | inactive | inactive | 5.7 | inactive | – |
| O=C(O)CCCNC(=O)N/N=C/c1ccc([N+](=O)[O-])cc1 | 1.5 | – | – | – | inactive | 1.34 | inactive | Active | 4.3 | inactive | 90 | inactive | 1.8 | – | inactive | 14.5 | inactive | inactive | 18.7 | inactive | Activity (Rattus norvegicus [32]): 17.2 s; Activity (Rattus norvegicus [33]): 9.2 s; Activity (Rattus norvegicus [34]): 10.2 s; Activity (Rattus norvegicus [35]): 13.6 s; Activity (Rattus norvegicus [36]): 11.3 s |
